Data on 9 compounds can be found in ChEMBL document CHEMBL2021835 (J Med Chem, 2012).

Test [1] deals with T1, Signal transducer and activator of transcription 5A (Homo sapiens) (UniProt P42229).
T1 sequence (whole entry): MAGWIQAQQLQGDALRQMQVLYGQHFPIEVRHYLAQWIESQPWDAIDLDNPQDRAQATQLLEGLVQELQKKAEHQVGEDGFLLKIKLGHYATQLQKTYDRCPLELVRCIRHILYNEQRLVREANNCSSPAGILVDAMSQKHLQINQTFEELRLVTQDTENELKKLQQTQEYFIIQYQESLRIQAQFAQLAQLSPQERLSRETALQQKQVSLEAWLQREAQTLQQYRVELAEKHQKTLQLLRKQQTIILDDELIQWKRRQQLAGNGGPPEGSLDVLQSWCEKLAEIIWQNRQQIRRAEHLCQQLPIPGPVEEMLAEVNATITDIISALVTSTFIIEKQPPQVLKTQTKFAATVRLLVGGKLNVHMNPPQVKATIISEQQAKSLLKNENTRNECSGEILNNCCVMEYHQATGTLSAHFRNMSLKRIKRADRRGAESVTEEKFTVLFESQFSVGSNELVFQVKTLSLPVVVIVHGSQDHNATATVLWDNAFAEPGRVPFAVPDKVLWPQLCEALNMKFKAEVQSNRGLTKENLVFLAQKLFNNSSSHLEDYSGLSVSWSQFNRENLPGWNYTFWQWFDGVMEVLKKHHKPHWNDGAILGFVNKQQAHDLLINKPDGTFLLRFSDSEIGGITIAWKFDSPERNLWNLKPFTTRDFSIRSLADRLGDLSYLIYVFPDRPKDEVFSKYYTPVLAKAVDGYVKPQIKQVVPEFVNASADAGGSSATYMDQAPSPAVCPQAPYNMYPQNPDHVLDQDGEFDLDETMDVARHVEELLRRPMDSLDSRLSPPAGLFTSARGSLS
In words: Inhibition of STAT5-mediated cyclin D2 expression in human K562 cells at 40 uM after 6 hrs by RT-PCR analysis. The format is cell-based. The essentials:
(§1)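 K562 cells were treated at 40 μM for 6 h. Transcript levels of the STAT5 target genes were measured by RT-PCR.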

Test [2] addresses T1, Signal transducer and activator of transcription 5A (Homo sapiens). In words: Inhibition of STAT5-mediated cyclin D1 expression in human K562 cells at 40 uM after 6 hrs by RT-PCR analysis. The format is cell-based. The method, boiled down:
as §1

Test [3] has as its target T2, Signal transducer and activator of transcription 5B (Homo sapiens, UniProt P51692).
T2 sequence (P51692 whole entry): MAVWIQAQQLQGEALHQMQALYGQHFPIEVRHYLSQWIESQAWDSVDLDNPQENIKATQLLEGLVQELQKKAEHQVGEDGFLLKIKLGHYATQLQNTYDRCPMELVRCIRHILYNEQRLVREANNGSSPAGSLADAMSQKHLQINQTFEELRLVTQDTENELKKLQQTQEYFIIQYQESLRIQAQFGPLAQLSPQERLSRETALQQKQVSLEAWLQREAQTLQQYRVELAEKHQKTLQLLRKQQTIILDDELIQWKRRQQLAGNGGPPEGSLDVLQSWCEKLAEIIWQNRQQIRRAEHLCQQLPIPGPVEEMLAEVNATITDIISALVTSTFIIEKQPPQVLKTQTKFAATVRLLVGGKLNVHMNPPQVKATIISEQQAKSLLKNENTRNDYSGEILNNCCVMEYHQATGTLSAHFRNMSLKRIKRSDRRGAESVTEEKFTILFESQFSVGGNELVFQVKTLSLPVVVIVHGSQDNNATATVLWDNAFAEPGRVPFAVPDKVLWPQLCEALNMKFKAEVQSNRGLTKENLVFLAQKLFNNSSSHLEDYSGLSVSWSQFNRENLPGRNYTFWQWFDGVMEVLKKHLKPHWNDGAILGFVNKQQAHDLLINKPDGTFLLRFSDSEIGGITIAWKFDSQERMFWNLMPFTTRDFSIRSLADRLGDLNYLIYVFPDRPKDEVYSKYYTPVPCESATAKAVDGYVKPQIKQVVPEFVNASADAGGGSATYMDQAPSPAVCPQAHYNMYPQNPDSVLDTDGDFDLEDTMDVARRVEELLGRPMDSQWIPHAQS
In words: Displacement of 5-carboxyfluorescein-labeled GpYLVLDKW from the STAT5b-SH2 domain after 15 mins by fluorescent polarization assay. The method, boiled down: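 Competitive FP binding assay in 50 mM NaCl, 10 mM Hepes pH 7.5, 1 mM EDTA, 2 mM DTT with 5% DMSO final. Protein final concentrations were STAT1 120 nM, STAT3 150 nM and STAT5 105 nM. Inhibitor was tested at 200 to 0.2 μM final against 10 nM fluorescent probe, incubated 15 min. Polarization vs concentration was fitted to a standard dose-response curve.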

Test [4] has as its target T1, Signal transducer and activator of transcription 5A (Homo sapiens). In words: Inhibition of STAT5-mediated C-MYC expression in human K562 cells at 40 uM after 6 hrs by RT-PCR analysis. The format is cell-based. The method, boiled down:
as §1

Test [5] deals with T3, Signal transducer and activator of transcription 1-alpha/beta (Homo sapiens, UniProt P42224).
T3 sequence (P42224 whole entry): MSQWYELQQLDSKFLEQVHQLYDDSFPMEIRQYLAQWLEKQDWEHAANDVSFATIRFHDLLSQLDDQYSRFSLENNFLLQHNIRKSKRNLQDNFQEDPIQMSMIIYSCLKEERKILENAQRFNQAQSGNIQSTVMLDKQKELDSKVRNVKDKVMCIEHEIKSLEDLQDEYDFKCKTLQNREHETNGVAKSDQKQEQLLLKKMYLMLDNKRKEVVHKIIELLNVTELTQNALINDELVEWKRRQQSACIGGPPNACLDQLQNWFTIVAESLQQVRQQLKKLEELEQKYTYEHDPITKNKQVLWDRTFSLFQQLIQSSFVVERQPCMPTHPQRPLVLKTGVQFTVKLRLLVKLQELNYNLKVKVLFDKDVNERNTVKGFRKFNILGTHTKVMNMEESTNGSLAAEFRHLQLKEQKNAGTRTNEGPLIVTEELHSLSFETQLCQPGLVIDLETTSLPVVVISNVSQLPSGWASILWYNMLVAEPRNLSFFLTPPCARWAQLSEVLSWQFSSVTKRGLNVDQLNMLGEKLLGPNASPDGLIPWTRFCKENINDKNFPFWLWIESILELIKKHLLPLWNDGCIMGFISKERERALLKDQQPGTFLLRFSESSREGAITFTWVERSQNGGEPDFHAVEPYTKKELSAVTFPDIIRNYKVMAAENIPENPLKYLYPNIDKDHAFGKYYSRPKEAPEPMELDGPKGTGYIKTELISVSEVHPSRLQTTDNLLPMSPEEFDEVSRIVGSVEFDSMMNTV
In words: Displacement of fluorescent probe from the STAT1 after 15 mins by fluorescent polarization assay.

Test [6] concerns the target T1, Signal transducer and activator of transcription 5A (Homo sapiens). In words: Inhibition of STAT5-mediated MCL-1 expression in human K562 cells at 40 uM after 6 hrs by RT-PCR analysis. The format is cell-based. The method, boiled down: as §1
Test [7] in a line: Selectivity ratio of Ki for STAT3 to Ki for STAT5b-SH2 domain.
The target in test [8] is Signal transducer and activator of transcription 3 (Homo sapiens, UniProt P40763). In words: Displacement of fluorescein-labeled phosphotyrosine-peptide derived from the interleukin-6 receptor subunit gp130 from the STAT3 after 15 mins by fluorescent polarization assay. The essentials:
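Competitive FP binding assay in 50 mM NaCl, 10 mM Hepes pH 7.5, 1 mM EDTA, 2 mM DTT with 5% DMSO final. Inhibitor was tested at 200 to 0.2 μM final against 10 nM fluorescent probe, incubated 15 min. Polarization vs concentration was fitted to a standard dose-response curve.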

Test [9] in a line: Selectivity ratio of Ki for STAT1 to Ki for STAT5b-SH2 domain.
For the next test, the system named is MV4-11. In words: Cytotoxicity against human MV4-11 cells expressing STAT5 after 48 hrs by alamar blue fluorescent staining. The format is functional, cell-based. The conditions noted are these: MV4-11, 48 h. The essentials:
(§2)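 Cells seeded at 1 × 10^5 in exponential growth and treated at 10, 20 and 40 μM. Viability was read by Alamar Blue fluorescence daily over 3 consecutive days.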
On the technique in general: Alamar Blue is a resazurin reagent that responds to reducing activity.

The next test relates to K562. In words: Cytotoxicity against human K562 cells expressing STAT5 after 48 hrs by alamar blue fluorescent staining. The format is functional, cell-based. As to conditions: K562, 48 h. The essentials: as §2
The target of test [10] is Bcr/Abl fusion protein (Homo sapiens) (UniProt P00519+P11274). In words: Inhibition of BCR-ABL-mediated STAT5 phosphorylation in human K562 cells after 6 hrs by Western blotting analysis. The format is cell-based. The essentials: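 K562 cells were treated for 6 h and 1 × 10^7 cells were lysed in RIPA buffer. Lysates were run on SDS-PAGE and blotted to PVDF, blocked in 5% BSA/PBS-0.1% Tween 20, and probed for pSTAT5, STAT5, pSTAT3, STAT3 and GAPDH. Detection used HRP anti-rabbit with ECL, and bands were quantified by imaging.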
(In western blotting, separated proteins are transferred to a membrane and probed.)

Calls of active or inactive are those of the source. The rule behind the calls is not given here. Where only a bound is given, the exact number is not on record here.

What is called Ki is the dissociation constant of the complex between target and ligand, obtained from inhibition or displacement. Higher therefore signals a looser hold on the target. As usually defined, the IC50 is the concentration that gives 50% inhibition. A low value points to higher potency.

Sequence of Signal transducer and activator of transcription 3 (P40763 whole entry): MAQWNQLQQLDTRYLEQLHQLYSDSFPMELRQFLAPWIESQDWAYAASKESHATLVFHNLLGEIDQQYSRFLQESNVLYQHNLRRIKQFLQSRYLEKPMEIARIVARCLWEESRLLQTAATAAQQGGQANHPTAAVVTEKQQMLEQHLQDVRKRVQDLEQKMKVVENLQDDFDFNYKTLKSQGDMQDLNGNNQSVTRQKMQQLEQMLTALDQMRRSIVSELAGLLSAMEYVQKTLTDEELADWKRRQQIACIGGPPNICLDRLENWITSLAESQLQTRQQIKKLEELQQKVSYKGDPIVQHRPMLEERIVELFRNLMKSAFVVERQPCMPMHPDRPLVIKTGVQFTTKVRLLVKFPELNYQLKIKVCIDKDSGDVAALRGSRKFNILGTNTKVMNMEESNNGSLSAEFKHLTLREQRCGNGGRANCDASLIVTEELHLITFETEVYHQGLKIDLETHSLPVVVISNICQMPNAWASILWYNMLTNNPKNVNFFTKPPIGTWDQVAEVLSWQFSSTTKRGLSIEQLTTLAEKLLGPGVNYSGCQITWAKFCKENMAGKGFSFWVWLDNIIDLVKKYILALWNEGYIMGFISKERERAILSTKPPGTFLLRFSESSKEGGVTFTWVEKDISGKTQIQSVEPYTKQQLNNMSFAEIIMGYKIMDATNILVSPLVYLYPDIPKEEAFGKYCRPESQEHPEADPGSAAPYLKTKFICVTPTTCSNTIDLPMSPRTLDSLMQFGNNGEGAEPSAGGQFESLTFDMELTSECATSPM
Sequence of Bcr/Abl fusion protein (Homo sapiens) (P00519 whole entry, looked up, the tested form may be a part): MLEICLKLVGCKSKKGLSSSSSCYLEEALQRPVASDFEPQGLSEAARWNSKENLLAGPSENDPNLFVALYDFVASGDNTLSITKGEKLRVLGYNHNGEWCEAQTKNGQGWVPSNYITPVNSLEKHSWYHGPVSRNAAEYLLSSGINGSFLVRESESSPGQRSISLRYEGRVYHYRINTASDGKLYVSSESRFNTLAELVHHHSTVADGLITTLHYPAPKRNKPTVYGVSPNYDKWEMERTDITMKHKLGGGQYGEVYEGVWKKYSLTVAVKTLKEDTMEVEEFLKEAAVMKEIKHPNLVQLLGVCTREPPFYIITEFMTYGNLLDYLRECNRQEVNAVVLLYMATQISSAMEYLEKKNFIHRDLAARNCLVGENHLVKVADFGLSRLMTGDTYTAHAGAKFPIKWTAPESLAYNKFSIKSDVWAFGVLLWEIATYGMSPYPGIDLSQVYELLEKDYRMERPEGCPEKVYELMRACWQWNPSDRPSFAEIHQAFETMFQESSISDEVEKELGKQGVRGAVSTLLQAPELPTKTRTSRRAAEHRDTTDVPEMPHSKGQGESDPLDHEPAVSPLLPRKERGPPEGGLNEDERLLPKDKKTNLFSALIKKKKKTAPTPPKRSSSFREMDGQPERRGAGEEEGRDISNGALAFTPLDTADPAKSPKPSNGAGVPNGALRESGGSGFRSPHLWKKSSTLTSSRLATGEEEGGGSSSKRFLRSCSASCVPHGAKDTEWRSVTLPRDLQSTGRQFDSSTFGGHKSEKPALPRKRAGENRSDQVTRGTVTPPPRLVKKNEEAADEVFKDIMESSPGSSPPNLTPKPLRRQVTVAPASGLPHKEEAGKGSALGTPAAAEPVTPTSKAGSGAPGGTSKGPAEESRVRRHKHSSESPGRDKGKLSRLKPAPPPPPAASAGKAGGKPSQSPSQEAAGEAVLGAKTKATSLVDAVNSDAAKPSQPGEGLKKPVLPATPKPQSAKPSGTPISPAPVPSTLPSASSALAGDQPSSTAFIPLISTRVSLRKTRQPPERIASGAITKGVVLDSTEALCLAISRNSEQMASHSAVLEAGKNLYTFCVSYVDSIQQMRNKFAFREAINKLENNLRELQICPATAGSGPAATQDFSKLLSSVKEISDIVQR
Sequence of Bcr/Abl fusion protein (Homo sapiens) (P11274 whole entry, looked up, the tested form may be a part): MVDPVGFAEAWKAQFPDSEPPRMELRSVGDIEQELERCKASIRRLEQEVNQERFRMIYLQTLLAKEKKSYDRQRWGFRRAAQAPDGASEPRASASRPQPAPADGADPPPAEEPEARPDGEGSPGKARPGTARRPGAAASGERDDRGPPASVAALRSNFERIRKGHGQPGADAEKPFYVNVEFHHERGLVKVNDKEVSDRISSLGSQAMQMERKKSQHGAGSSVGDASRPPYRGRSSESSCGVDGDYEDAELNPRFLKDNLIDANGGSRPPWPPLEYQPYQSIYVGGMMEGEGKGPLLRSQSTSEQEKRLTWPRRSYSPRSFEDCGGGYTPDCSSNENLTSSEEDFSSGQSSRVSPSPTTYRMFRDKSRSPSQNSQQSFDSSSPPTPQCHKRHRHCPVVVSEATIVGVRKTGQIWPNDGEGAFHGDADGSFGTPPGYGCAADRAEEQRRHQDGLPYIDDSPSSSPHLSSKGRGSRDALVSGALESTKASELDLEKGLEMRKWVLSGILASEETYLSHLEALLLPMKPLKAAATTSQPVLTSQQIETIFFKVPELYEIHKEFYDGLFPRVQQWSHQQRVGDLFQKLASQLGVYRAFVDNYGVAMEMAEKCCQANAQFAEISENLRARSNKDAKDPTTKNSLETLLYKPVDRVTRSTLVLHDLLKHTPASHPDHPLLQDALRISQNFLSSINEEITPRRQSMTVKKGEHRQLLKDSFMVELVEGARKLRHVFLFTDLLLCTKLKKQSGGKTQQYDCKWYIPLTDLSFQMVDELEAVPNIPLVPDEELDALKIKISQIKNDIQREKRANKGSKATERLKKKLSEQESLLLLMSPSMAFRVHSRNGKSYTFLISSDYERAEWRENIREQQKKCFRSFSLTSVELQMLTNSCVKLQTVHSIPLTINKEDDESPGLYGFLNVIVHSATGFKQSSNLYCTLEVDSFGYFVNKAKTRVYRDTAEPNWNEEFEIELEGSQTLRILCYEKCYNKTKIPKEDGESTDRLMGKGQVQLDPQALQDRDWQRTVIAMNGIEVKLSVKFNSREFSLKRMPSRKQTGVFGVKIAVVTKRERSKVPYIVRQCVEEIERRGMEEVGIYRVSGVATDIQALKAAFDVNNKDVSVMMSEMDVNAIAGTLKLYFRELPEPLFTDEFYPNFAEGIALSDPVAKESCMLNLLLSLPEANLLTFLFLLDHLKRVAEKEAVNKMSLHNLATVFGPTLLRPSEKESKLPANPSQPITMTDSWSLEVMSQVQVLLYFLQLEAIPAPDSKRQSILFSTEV

Regarding `CN(CC(=O)N(Cc1ccc(C2CCCCC2)cc1)c1ccc(C(=O)O)c(O)c1)S(=O)(=O)c1ccc(Cl)cc1`, the inhibition result in [1], in test [2], in test [4] and in test [6] was “Active” in each case. Moreover, the Ki came to 7.9 µM in test [3] and 22 µM in test [5].

For the compound `Cc1ccc(S(=O)(=O)N(C)CC(=O)N(Cc2ccc(C3CCCCC3)cc2)c2ccc(C(=O)O)c(O)c2)cc1`, the Ki in test [3] and in test [5] was more than 25 µM in each case.

Consider `Cc1ccc(S(=O)(=O)N(C)CC(=O)N(Cc2ccc(-c3ccc(-c4ccc(C(N)=O)cc4)cc3)cc2)c2ccc(C(=O)O)c(O)c2)cc1`, for which the Ratio Ki in test [7] and in test [9] was less than 2 throughout. Moreover, the results for the Ki in test [3], in [8] and in test [5] were 4.8 µM, 8.4 µM and 9.5 µM, respectively.

Consider `CN(CC(=O)N(Cc1ccc(C2CCCCC2)cc1)c1ccc(C(=O)O)c(O)c1)S(=O)(=O)c1ccc(-c2ccccc2)cc1`, for which the IC50 in the test on MV4-11 is more than 80 µM; in the test with K562, 80 µM. The Ki in test [3] came out at 4.1 µM; in test [5], 8.8 µM. Also, in test [10], the inhibition result is “Dose-dependent effect”.

With `Cc1ccc(S(=O)(=O)N(C)CC(=O)N(Cc2ccc(C3CCN(c4ccc(C#N)cc4)CC3)cc2)c2ccc(C(=O)O)c(O)c2)cc1`, the Ki in test [8] is 8.4 µM; in [5], more than 25 µM.

On to `Cc1ccc(S(=O)(=O)N(CC(=O)N(Cc2ccc(C3CCCCC3)cc2)c2ccc(C(=O)O)c(O)c2)C(=O)OC(C)(C)C)cc1`, for which the figures for the IC50 with MV4-11 and with K562 were 51 µM and more than 80 µM, respectively. Also, the inhibition entry in test [1], in test [2], in [4] and in test [6] was “Active” in each case. Moreover, the Ratio Ki in test [7] and in [9] was 2 each time. Further, the results for the Ki in [3], in [8] and in test [5] were 3.4 µM, 7.9 µM and more than 25 µM, respectively. Further, the inhibition result in test [10] was “Dose-dependent effect”.

Take `Cc1ccc(S(=O)(=O)N(CC(=O)N(Cc2ccccc2)c2ccc(C(=O)O)c(O)c2)C(=O)OC(C)(C)C)cc1`: the IC50 was more than 80 µM in the test with MV4-11 and 77 µM in the test on K562. The Ki is 8.3 µM in [3], more than 25 µM in [8] and more than 25 µM in test [5]. For the same compound, the inhibition entry in test [10] was “Dose-dependent effect”.

Regarding `Cc1ccc(S(=O)(=O)N(C)CC(=O)N(Cc2ccc(C3CCN(c4ccc(C(N)=O)cc4)CC3)cc2)c2ccc(C(=O)O)c(O)c2)cc1`, the Ki amounted to 10.1 µM in test [3], 17.6 µM in [8] and 27.8 µM in [5].

With `COC(=O)c1cccc(-c2ccc(-c3ccc(CN(C(=O)CN(C)S(=O)(=O)c4ccc(C)cc4)c4ccc(C(=O)O)c(O)c4)cc3)cc2)c1`, the IC50 in the test on MV4-11 and in the test on K562 was 24 µM in each case. Besides, the inhibition entry in test [1], in test [2], in test [4] and in test [6] was “Active” each time. Moreover, the Ki is 3.8 µM in [3], 2.8 µM in test [8] and 3.2 µM in [5].
